{
  "source": "ChEMBL document CHEMBL4406821",
  "about": "“Novel dual inhibitors targeting CDK4 and VEGFR2 synergistically suppressed cancer progression and angiogenesis” (Eur J Med Chem, 2019)",
  "key": {"[1]": {"molecular_target": "Mast/stem cell growth factor receptor Kit (Homo sapiens) (UniProt P10721)", "sequence (P10721 whole entry)": "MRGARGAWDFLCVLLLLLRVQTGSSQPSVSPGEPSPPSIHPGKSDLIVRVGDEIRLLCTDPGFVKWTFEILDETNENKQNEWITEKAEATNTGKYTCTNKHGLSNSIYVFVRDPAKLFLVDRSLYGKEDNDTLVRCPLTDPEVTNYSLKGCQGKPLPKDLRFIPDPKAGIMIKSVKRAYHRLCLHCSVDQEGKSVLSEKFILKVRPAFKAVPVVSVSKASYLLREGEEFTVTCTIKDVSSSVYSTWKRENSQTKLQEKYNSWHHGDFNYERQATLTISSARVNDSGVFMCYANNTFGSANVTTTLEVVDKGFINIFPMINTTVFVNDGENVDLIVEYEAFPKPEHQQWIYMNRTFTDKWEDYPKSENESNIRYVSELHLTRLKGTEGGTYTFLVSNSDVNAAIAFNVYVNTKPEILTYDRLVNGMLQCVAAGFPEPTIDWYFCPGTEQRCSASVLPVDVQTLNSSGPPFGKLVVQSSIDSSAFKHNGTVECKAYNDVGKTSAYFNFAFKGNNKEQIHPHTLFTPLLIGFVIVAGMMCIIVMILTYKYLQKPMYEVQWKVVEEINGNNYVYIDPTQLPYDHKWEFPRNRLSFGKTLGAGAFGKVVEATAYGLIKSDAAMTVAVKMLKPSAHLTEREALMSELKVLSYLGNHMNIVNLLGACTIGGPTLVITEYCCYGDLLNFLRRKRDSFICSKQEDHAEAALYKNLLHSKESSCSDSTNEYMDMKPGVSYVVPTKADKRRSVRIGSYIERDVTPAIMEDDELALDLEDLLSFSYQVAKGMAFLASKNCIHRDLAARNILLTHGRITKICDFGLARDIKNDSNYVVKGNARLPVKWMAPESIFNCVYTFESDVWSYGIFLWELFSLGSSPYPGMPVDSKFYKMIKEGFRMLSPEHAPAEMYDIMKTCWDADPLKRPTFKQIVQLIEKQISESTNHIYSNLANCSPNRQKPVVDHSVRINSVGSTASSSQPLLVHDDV", "test": "Inhibition of recombinant human cKIT (544 to end residues) at 1 uM using poly(Glu, Tyr) 4:1 as substrate incubated for 40 mins in presence of [gamma-33P]-ATP by scintillation counting method relative to control", "in_short": "(§1)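 Tested at a single 1 uM in an outsourced commercial kinase-profiling panel, read as percent inhibition. Each value is the mean of two independent experiments.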"}, "[2]": {"molecular_target": "Protein kinase C gamma type (Homo sapiens) (UniProt P05129)", "test": "Inhibition of recombinant human full length PKCgamma at 1 uM using histone H1 as substrate incubated for 40 mins in presence of [gamma-33P]-ATP by scintillation counting method relative to control"}, "[3]": {"molecular_target": "Protein-tyrosine kinase 6 (Homo sapiens) (UniProt Q13882)", "sequence (Q13882 whole entry, looked up)": "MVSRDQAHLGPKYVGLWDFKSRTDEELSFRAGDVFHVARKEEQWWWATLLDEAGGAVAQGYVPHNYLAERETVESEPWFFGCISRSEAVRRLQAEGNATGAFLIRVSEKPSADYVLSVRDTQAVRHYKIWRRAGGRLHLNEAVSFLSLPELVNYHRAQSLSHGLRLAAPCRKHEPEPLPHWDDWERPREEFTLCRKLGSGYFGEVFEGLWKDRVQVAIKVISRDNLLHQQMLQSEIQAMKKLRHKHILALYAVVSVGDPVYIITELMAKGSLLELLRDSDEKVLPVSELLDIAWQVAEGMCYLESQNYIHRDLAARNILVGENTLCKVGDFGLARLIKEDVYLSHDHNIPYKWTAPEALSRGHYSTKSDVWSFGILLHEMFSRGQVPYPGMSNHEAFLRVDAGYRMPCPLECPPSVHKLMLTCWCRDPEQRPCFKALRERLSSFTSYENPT", "test": "Inhibition of recombinant full length human BRK at 1 uM using poly(Glu, Tyr) 4:1 as substrate incubated for 40 mins in presence of [gamma-33P]-ATP by scintillation counting method relative to control", "in_short": "(§2)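 Kinase panel profiling at 1 μM performed by Eurofins KinaseProfiler; percent inhibition reported as mean of two independent experiments.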"}, "[4]": {"molecular_target": "Tyrosine-protein kinase TXK (Homo sapiens) (UniProt P42681)", "sequence (P42681 whole entry)": "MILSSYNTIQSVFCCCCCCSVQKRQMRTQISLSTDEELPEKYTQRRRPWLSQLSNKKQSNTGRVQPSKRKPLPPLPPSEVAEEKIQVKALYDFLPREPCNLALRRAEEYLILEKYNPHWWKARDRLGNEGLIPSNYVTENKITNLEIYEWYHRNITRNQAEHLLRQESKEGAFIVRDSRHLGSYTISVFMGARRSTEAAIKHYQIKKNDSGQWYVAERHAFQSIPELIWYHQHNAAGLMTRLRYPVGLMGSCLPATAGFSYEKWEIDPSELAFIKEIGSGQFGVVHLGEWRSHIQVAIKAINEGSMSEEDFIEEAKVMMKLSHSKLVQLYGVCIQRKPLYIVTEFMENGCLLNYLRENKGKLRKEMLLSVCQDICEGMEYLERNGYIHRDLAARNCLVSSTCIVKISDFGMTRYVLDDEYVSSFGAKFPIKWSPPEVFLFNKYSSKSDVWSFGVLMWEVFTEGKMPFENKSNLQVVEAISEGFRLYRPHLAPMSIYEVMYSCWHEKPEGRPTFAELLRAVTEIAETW", "test": "Inhibition of recombinant human TXK (256 to end residues) at 1 uM using GEEPLYWSFPAKKK as substrate incubated for 40 mins in presence of [gamma-33P]-ATP by scintillation counting method relative to control", "in_short": "as §1"}, "[5]": {"test": "Oral bioavailability in Sprague-Dawley rat at 10 mg/kg by HPLC-MS analysis", "type": "ADME, organism-based", "conditions": "in vivo"}, "[6]": {"molecular_target": "Serine/threonine-protein kinase tousled-like 1 (Homo sapiens) (UniProt Q9UKI8)", "test": "Inhibition of recombinant human full length TLK1 at 1 uM using casein as substrate incubated for 40 mins in presence of [gamma-33P]-ATP by scintillation counting method relative to control"}, "[7]": {"molecular_target": "Serine/threonine-protein kinase 32B (Homo sapiens) (UniProt Q9NY57)", "sequence (Q9NY57 whole entry)": "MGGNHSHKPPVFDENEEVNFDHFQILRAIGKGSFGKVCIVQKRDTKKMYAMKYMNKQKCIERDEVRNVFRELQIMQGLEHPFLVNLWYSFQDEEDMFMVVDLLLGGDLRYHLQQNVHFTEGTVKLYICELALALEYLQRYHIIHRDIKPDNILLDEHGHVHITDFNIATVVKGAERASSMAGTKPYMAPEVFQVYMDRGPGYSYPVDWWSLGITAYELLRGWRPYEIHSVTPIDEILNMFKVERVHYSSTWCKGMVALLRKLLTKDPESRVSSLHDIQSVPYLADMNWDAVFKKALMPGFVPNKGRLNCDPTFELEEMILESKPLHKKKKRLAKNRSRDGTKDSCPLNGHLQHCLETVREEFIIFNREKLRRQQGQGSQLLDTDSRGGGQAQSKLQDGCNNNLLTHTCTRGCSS", "test": "Inhibition of recombinant human full length STK32B at 1 uM using casein as substrate incubated for 40 mins in presence of [gamma-33P]-ATP by scintillation counting method relative to control"}, "[8]": {"molecular_target": "Mitogen-activated protein kinase 14 (Homo sapiens) (UniProt Q16539)", "test": "Inhibition of recombinant human full length SAPK2a at 1 uM using myelin basic protein as substrate incubated for 40 mins in presence of [gamma-33P]-ATP by scintillation counting method relative to control", "in_short": "as §1"}, "[9]": {"molecular_target": "Mitogen-activated protein kinase kinase kinase 11 (Homo sapiens) (UniProt Q16584)", "test": "Inhibition of recombinant human MLK3 at 1 uM incubated for 40 mins in presence of [gamma-33P]-ATP by scintillation counting method relative to control"}, "[10]": {"molecular_target": "Tyrosine-protein kinase HCK (Homo sapiens) (UniProt P08631)", "test": "Inhibition of recombinant activated human HCK (230 to 497 residues) at 1 uM using GGMEDIYFEFMGGKKK as substrate incubated for 40 mins in presence of [gamma-33P]-ATP by scintillation counting method relative to control", "in_short": "as §2"}, "[11]": {"molecular_target": "DNA-dependent protein kinase catalytic subunit (Homo sapiens) (UniProt P78527)", "test": "Inhibition of recombinant human full length DNA-PK at 1 uM using GST-cMyc-p53 as substrate incubated for 40 mins in presence of [gamma-33P]-ATP by scintillation counting method relative to control"}, "[12]": {"molecular_target": "Glycogen synthase kinase-3 alpha (Homo sapiens) (UniProt P49840)", "sequence (P49840 2-483 limits assumed)": "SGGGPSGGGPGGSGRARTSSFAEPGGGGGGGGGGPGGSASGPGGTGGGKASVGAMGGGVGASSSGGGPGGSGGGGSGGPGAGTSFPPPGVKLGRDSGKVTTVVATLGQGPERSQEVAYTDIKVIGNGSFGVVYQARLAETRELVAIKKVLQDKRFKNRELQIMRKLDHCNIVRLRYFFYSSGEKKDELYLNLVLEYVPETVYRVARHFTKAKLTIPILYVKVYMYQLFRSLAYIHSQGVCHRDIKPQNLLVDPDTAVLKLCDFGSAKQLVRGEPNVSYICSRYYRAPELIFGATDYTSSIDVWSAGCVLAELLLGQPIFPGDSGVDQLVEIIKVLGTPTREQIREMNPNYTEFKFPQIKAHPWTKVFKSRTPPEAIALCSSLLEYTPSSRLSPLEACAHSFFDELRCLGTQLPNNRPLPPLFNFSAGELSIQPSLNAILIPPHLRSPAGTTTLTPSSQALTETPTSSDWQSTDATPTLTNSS", "test": "Inhibition of recombinant human GSK3alpha (2 to end residues) at 1 uM using YRRAAVPPSPSLSRHSSPHQS(p) EDEEE as substrate incubated for 40 mins in presence of [gamma-33P]-ATP by scintillation counting method relative to control", "in_short": "as §1"}, "[13]": {"molecular_target": "Calcium/calmodulin-dependent protein kinase type 1D (Homo sapiens) (UniProt Q8IU85)", "sequence (Q8IU85 whole entry, looked up)": "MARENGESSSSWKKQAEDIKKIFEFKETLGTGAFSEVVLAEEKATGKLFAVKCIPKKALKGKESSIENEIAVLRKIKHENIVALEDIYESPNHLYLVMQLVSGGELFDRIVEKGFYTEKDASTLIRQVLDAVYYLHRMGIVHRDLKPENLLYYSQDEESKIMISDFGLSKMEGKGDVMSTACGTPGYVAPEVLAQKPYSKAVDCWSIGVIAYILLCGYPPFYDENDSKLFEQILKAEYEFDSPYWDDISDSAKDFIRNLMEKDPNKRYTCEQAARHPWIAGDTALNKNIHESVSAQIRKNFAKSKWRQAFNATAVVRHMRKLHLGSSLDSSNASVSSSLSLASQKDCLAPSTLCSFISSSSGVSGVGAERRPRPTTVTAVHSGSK", "test": "Inhibition of recombinant full length human CAMKIdelta at 1 uM using calmodulin as substrate incubated for 40 mins in presence of [gamma-33P]-ATP by scintillation counting method relative to control", "in_short": "as §2"}, "[14]": {"tested_on": "Serine/threonine-protein kinase Chk2 (Homo sapiens), O96017 [R145W]", "test": "Inhibition of recombinant human CHK2 R145W mutant (5 to end residues) at 1 uM using KKKVSRSGLYRSP as substrate incubated for 40 mins in presence of [gamma-33P]-ATP by scintillation counting method relative to control", "in_short": "as §2"}, "[15]": {"molecular_target": "Beta-adrenergic receptor kinase 1 (Homo sapiens) (UniProt P25098)", "test": "Inhibition of recombinant human full length GRK2 at 1 uM using casein as substrate incubated for 40 mins in presence of [gamma-33P]-ATP by scintillation counting method relative to control", "in_short": "as §1"}, "T47D": {"tested_on": "T47D", "test": "Induction of apoptosis in human T47D cells assessed as increase in late apoptotic cells at 20 to 40 nM incubated for 48 hrs by annexin V FITC and propidium iodide staining based flow cytometry", "type": "functional, cell-based", "in_short": "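Annexin V-FITC/PI double staining with flow-cytometric readout. MDA-MB-231, T-47D, SiHa and HeLa cells were treated with graded concentrations for 48 h. MDA-MB-231 and T-47D were grown in DMEM and SiHa in 1640 medium, each with 10% FBS and 1% penicillin/streptomycin at 37°C under 5% CO2. Early- and late-stage apoptotic fractions were scored.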"}, "[16]": {"test": "Toxicity in BALB/c mouse assessed as effect on blood parameter by measuring lymphocytes content at 40 mg/kg, po administered once two days for 4 times by hematology analyzer", "conditions": "in vivo"}, "[17]": {"molecular_target": "Serine/threonine-protein kinase ULK1 (Homo sapiens) (UniProt O75385)", "sequence (O75385 whole entry, the tested form may be a part)": "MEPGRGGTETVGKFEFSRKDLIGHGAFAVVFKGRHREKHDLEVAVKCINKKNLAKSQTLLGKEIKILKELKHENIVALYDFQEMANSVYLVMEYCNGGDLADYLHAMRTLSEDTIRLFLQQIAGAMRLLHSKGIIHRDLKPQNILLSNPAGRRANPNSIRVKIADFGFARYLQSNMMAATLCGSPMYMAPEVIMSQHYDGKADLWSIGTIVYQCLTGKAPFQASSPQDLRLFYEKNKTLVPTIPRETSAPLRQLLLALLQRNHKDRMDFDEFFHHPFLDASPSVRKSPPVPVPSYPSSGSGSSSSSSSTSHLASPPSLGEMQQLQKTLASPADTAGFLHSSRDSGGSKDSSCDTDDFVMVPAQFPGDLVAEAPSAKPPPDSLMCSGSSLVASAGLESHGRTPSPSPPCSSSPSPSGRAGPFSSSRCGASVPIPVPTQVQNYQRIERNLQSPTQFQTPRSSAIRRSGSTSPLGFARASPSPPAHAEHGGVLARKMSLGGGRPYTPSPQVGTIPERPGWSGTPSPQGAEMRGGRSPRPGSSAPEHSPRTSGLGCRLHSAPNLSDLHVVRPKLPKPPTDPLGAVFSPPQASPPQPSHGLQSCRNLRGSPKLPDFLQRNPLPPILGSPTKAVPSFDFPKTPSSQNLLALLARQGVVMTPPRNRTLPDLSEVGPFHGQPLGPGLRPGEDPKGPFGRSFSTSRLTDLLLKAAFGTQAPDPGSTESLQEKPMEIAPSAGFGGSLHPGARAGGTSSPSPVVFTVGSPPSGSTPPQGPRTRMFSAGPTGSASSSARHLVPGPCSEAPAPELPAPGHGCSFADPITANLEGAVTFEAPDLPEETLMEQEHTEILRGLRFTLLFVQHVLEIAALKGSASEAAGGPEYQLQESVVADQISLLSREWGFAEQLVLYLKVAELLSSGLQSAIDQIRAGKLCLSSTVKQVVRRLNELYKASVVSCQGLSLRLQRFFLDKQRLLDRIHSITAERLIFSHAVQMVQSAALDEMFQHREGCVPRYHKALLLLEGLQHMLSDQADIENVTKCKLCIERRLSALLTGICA", "test": "Inhibition of recombinant human ULK1 (1 to 314 residues) at 1 uM using casein as substrate incubated for 40 mins in presence of [gamma-33P]-ATP by scintillation counting method relative to control", "in_short": "as §1"}, "SiHa [18]": {"tested_on": "SiHa", "test": "Inhibition of colony formation in human SiHa cells at 80 nM incubated for 5 days by crystal violet staining based light microscopy", "type": "functional, cell-based", "in_short": "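4 × 10^3 cells per well were cultured with graded concentrations for 5 days. Cells were then fixed with 20% methanol, stained with 0.5% crystal violet and photographed by light microscopy.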"}, "MDA-MB-231": {"tested_on": "MDA-MB-231", "test": "Antiproliferative activity against human MDA-MB-231 cells at 40 nM assessed as reduction in cell viability incubated for 48 hrs by EdU staining based laser scanning confocal microscopy", "type": "functional", "in_short": "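Cells, 5×10^4, were seeded in 24-well plates and treated for 48 h. They were then labeled using an EdU Apollo 488 imaging kit with Hoechst 33342 nuclear stain and imaged by laser scanning confocal microscopy. Percent EdU-positive cells = EdU-positive/Hoechst-stained × 100%.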"}, "SiHa [19]": {"tested_on": "SiHa", "test": "Antitumor activity against human SiHa cells xenografted in NOD/SCID BALB/c mouse assessed as tumor growth inhibition at 40 mg/kg, po administered for 21 days", "type": "functional, organism-based"}, "HUVEC": {"tested_on": "HUVEC", "test": "Antiproliferative activity against HUVEC cells assessed as reduction in cell viability at 40 nM measured upto 72 hrs by CCK8 assay", "type": "functional, cell-based", "conditions": "Homo sapiens", "in_short": "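HUVECs, 3×10³ cells/well, kept in 1640 medium with 10% FBS at 37°C and 5% CO₂. Cells were treated at 20 or 40 nM or vehicle, and viability was read by CCK-8 (absorbance 450 nm) at 0, 12, 24, 36, 48, 60 and 72 h. Five replicates per sample.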"}},
  "note": "Calls of active or inactive are those of the source. The calls are words filed in the database; no cut-off is given here.",
  "data": [
    {"smiles": "Cc1ccc(NC(=O)C2(C(=O)Nc3ccc(Nc4ncc(F)c(-c5cc(F)c6nc(C)n(C(C)C)c6c5)n4)cc3)CC2)cc1", "values": [
      {"measurement": "inhibition", "setting": "[1]", "value": 17, "unit": "%"},
      {"measurement": "inhibition", "setting": "[2]", "value": 23, "unit": "%"},
      {"measurement": "inhibition", "setting": "[3]", "value": 22, "unit": "%"},
      {"measurement": "inhibition", "setting": "[4]", "value": 0, "unit": "%"},
      {"measurement": "bioavailability", "setting": "[5]", "value": 60, "unit": "%"},
      {"measurement": "inhibition", "setting": "[6]", "value": 31, "unit": "%"},
      {"measurement": "inhibition", "setting": "[7]", "value": 2, "unit": "%"},
      {"measurement": "inhibition", "setting": "[8]", "value": 0, "unit": "%"},
      {"measurement": "inhibition", "setting": "[9]", "value": -2, "unit": "%"},
      {"measurement": "inhibition", "setting": "[10]", "value": 33, "unit": "%"},
      {"measurement": "inhibition", "setting": "[11]", "value": 3, "unit": "%"},
      {"measurement": "inhibition", "setting": "[12]", "value": 0, "unit": "%"},
      {"measurement": "inhibition", "setting": "[13]", "value": 1, "unit": "%"},
      {"measurement": "inhibition", "setting": "[14]", "value": 28, "unit": "%"},
      {"measurement": "inhibition", "setting": "[15]", "value": 0, "unit": "%"},
      {"measurement": "Activity", "setting": "T47D", "value": "Active"},
      {"measurement": "Activity", "setting": "[16]", "value": "Non-Toxic"},
      {"measurement": "inhibition", "setting": "[17]", "value": 0, "unit": "%"}
    ]},
    {"smiles": "COc1cc2nccc(Oc3ccc(NC(=O)C4(C(=O)Nc5ccc(F)cc5)CC4)cc3)c2cc1OC", "note": "[CABOZANTINIB]", "values": [
      {"measurement": "inhibition", "setting": "SiHa [18]", "value": "Active"},
      {"measurement": "inhibition", "setting": "MDA-MB-231", "value": "Active"},
      {"measurement": "TGI", "setting": "SiHa [19]", "value": "Active"},
      {"measurement": "inhibition", "setting": "HUVEC", "value": "Active"}
    ]}
  ]
}
